Screening data: PubChem, several laboratories
CAL PDZ FP-1: blocks peptide binding to the human CAL PDZ domain; Q9HD26; purified CAL PDZ, TMR-peptide fluorescence polarization, 1 h; inhibition, % at 24.9 µM; actives 0.92% (n = 300,000);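 active means mean inhibition of at least 30% with at least half of replicates also reaching 30%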
Keap1-Nrf2 PPI: disrupts human Keap1 binding to Nrf2 peptide; actives 0.15% (n = 340,000); inhibition, % at 9.4 µM; Keap1 Kelch-Nrf2 peptide fluorescence polarization, 1536-well; Q14145; AID 504523; in the data active means inhibition above about 12%;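 further: human Keap1 Kelch domain with fluorescein labeled Nrf2 9mer peptide probe; higher means more block of Keap1 binding to Nrf2 peptide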
APOBEC3G inh: inhibitors of human APOBEC3G DNA deaminase. Q9HC16. recombinant A3G, ssDNA deamination FAM/TAMRA fluorescence. inhibition, % at 20 µM. actives 0.28% (n = 330,000);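 active means inhibition of at least 40% at 20 µM, with no more than 30% in the related APOBEC3A deaminase screen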
Target sequence (Q9HC16 whole entry, looked up): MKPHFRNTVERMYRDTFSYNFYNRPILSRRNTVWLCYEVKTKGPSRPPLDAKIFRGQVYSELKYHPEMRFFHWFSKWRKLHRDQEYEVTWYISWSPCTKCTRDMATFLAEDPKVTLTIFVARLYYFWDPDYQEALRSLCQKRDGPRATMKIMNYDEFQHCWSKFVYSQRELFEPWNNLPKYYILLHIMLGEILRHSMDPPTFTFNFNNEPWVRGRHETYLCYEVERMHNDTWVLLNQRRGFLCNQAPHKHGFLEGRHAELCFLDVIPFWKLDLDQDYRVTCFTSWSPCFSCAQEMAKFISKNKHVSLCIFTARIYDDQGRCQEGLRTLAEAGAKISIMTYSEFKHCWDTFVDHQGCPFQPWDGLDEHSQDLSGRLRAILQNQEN
CAL PDZ FP-2: human CAL PDZ-peptide interaction inhibition; Q9HD26; purified CAL PDZ, TMR-peptide fluorescence polarization, 1 h; inhibition, % at 20 µM; actives 0.02% (n = 330,000); AID 504414;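 active means highest replicate inhibition of at least 40%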
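Assay system – tagged CAL PDZ protein CerCALP, purified · Timing – 1 h at RT · Compound – single point, 20 µM · Measured by – fluorescence polarization from S- and P-plane intensities, G-factor corrected · Evaluation – inhibition from polarization loss · Probe or stimulus – TMR reporter peptide T*-PRC34 · Buffer or medium – pH 7.4 phosphate-saline buffer, reducing agent, detergent, IgG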
LANA DNA inh: inhibitors of KSHV LANA C-terminal domain DNA binding; MBP-C-LANA/FAM-LBS DNA binding, fluorescence polarization; inhibition, % at 9 µM; actives 0.078% (n = 340,000); AID 504423;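 active means highest replicate inhibition at or above 60% at 9 µM, even if other replicates fall short; inactive means all replicates below 60% inhibition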
A3A deaminase: blocks human APOBEC3A ssDNA deamination. P31941. recombinant A3A, FAM/TAMRA ssDNA deamination fluorescence. inhibition, % at 20 µM. actives 0.41% (n = 330,000);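 active means at least 40% inhibition at 20 µM here, with at most 30% in a related deaminase screen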
APOBEC3A confirm: confirmation of human APOBEC3A DNA deaminase inhibitors | shares compounds with A3A deaminase | inhibition, % at 20 µM | recombinant A3A, ssDNA deaminase UDG fluorescence assay | actives 63% (n = 1,400) | AID 493151;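 active means inhibition reaching a set limit, 80% of the first screen's cutoff, at 20 µM in any replicate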
UDG ctr A3A: inhibits UDG, flagging false APOBEC3A inhibitors; shares compounds with A3A deaminase; UDG counterscreen, FAM/TAMRA uracil oligo fluorescence; inhibition, % at 20 µM; 1,000 tested, under 10 active; call rule not given here
A3G conf: confirmation of human APOBEC3G DNA deaminase inhibitors | actives 72% (n = 890) | shares compounds with APOBEC3G inh | AID 493152 | recombinant A3G ssDNA deaminase, UDG/FAM-TAMRA fluorescence | inhibition, % at 20 µM;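 active means inhibition reaching a set limit in any replicate at 20 µM, the limit being 80% of the first screen's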
UDG A3G counter: counter-screen for APOBEC3G inhibitors: E. coli UDG. shares compounds with APOBEC3G inh. UDG counterscreen, FAM/TAMRA oligo fluorescence. inhibition, % at 20 µM. 710 tested, under 10 active. AID 504715;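 active means compounds giving 40% or more inhibition at 20 µM in any one of the three replicates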;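 further: inhibitors lower the FAM signal released by uracil excision and alkaline cleavage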
Target sequence (P12295 whole entry, looked up): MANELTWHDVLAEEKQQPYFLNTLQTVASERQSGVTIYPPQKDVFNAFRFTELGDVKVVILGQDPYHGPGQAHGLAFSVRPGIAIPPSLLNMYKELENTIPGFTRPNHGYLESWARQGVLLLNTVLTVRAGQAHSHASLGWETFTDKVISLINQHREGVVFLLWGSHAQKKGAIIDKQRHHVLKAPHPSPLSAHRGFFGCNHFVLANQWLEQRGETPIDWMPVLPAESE
Keap1 TSA: Keap1 (human) Kelch domain binding; shares compounds with Keap1-Nrf2 PPI; Keap1 Kelch thermal shift, delta Tm; hits give high values; max delta Tm, degrees C; actives 8% (n = 400); AID 651823; in the data active means max delta Tm above about 0.48 degrees C
Numbers stand for hits; n = inactive; x = not tested or not shown. This is a sample that favours compounds with a hit; in the whole collection about 1.7% have one here.

SMILES	CAL PDZ FP-1	Keap1-Nrf2 PPI	APOBEC3G inh	CAL PDZ FP-2	LANA DNA inh	A3A deaminase	APOBEC3A confirm	UDG ctr A3A	others
CCN1CCN(c2ccc(S(=O)(=O)N3CCCCC3)cc2NC(=O)COc2ccc(F)cc2Cl)CC1	n	n	n	n	n	55.9	52.9	n
CSc1ccc(CNc2ccccn2)cc1	n	n	n	n	n	48	n	x
O=C(Cc1ccc(S(=O)(=O)N2CCOCC2)s1)Nc1nc2c(s1)CCCC2	n	17.6	n	n	n	77.6	73.0	n	Keap1 TSA=n
COc1ccc(C2=NS(=O)(=O)N(C)C(C(=O)NCc3ccc(F)cc3)=C2)cc1OC	x	n	n	n	n	n	x	x
COc1ccc2c(C)cc(N3CCN(Cc4ccccc4)CC3)nc2c1	n	n	n	n	n	41	n	x
CC(Cc1ccccc1)NC(=O)CCCN1C(=O)c2ccccc2C1=O (centres undefined)	n	n	n	n	n	n	x	x
CN1CCN(S(=O)(=O)c2cccc(C(=O)N(C)CC(=O)Nc3ccc(F)c(F)c3F)c2)CC1	n	n	n	n	n	57	66	n
COc1ccc(CN(C(=O)c2ccco2)C2CCS(=O)(=O)C2)cc1 (centres undefined)	x	n	n	n	n	72	n	n
CN1C(=O)c2cccc3c(S(N)(=O)=O)ccc1c23	x	29	n	n	n	n	x	x	Keap1 TSA=n
CCCCC(=O)Nc1sc(C(=O)N(CC)CC)c(C)c1C(=O)OC	n	n	68	n	n	n	x	x	A3G conf=68;UDG A3G counter=n
CC(CCc1ccccn1)C(=O)c1ccccc1 (centres undefined)	n	n	x	n	n	x	x	x
CCN1CCN(c2ccc(NC(=O)c3ccc(Cl)c(N4CCCC4=O)c3)cc2)CC1	n	n	n	n	n	66	n	x
Cc1ccc(C(OCC(C)(C)C[N+](C)(C)C)c2ccccc2)cc1 (centres undefined)	n	n	n	n	n	65.4	76.3	n
S=c1[nH]nc(-c2ccncc2)n1/N=C/C=C/c1ccccc1	n	n	63.4	n	n	n	x	x	A3G conf=90.2;UDG A3G counter=n
CCN1CCN(S(=O)(=O)c2ccc(Cl)c(C(=O)N(CC)CC(=O)Nc3ccc(OC)cc3)c2)CC1	n	n	n	n	n	54	71	n
CCCN(CC(=O)Nc1ccc(F)c(F)c1F)C(=O)C1=COCCO1	n	n	n	n	n	50.7	n	x
O=C1/C(=C/c2ccco2)SC(=S)N1CC1CCCO1 (centres undefined)	n	n	n	n	n	56	26	n
CC(O)CNCCCOc1cccc(C(F)(F)F)c1 (centres undefined)	n	n	n	n	n	n	x	x
C[N+](C)(C)CCCCCC(=O)/C=N/O	n	n	n	n	n	53	66	n
O=C1ON=C(c2ccccc2[N+](=O)[O-])/C1=C/c1cccc([N+](=O)[O-])c1O	n	n	n	n	n	57	83	n
O=C(NCCc1ccccc1)c1ccc2c(c1)OCCO2	n	n	n	n	n	n	x	x
CCCCn1c(N)c(N(CCOC)C(=O)c2cnccn2)c(=O)[nH]c1=O	n	n	n	n	n	n	x	x
COc1cc(NS(=O)(=O)c2ccc(NC(=S)NC(=O)/C=C/c3ccco3)cc2)ncn1	n	16.5	n	n	n	55.0	73.5	n	Keap1 TSA=0.83
C=CCNC(=O)COc1c(C)ccc(C)c1C	n	n	n	n	n	n	x	x
CCCCN1CC(=O)N2[C@H]3c4cc(C)ccc4OC[C@@H]3[C@H](C(=O)OCC)[C@]2(C)C1=O	n	n	n	n	n	n	x	x
SMILES	CAL PDZ FP-1	Keap1-Nrf2 PPI	APOBEC3G inh	CAL PDZ FP-2	LANA DNA inh	A3A deaminase	APOBEC3A confirm	UDG ctr A3A	others
O=c1[nH]c(N/N=C/c2cc3c(cc2[N+](=O)[O-])OCO3)nc2ccccc12	n	n	n	n	n	44	71	n
Cc1ccc(C)c(NC(=O)C2CC(O)CN2C(=O)Oc2ccccc2)c1 (centres undefined)	n	n	n	n	n	54	41	n
O=C(CSc1nc2sccc2c(=O)[nH]1)N1CCN(c2ccccc2)CC1	n	n	n	n	n	87	53	n
COCCn1c(Br)nc2c1c(=O)n(C)c(=O)n2C	n	n	n	n	n	47.6	n	n
Cc1nnc(SCC2=C(C(=O)O)N3C(=O)C(NC(=O)COc4ccccc4)C3SC2)s1 (centres undefined)	x	n	n	n	n	n	x	x
CN(C)S(=O)(=O)c1ccc(N2CCCC2)c(C(=O)Nc2ccc(F)cc2F)c1	n	n	n	n	n	41	n	x
COc1ccc2nc(NC(=O)c3ccc(-c4cccc([N+](=O)[O-])c4)o3)sc2c1	x	x	n	x	x	53	32	x
COCCCn1c(-c2ccc(Cl)cc2)n[nH]c1=S	n	n	49	n	n	n	x	x	A3G conf=58;UDG A3G counter=n
Nc1ccc(Br)cc1C(=O)O	n	n	n	n	n	n	x	x
CC(C)(C)NC(=O)CCN(/N=C/c1ccccc1F)C1=NS(=O)(=O)c2ccccc21	n	n	n	n	n	n	x	x
CCCC(C)NC(=O)CN1C(=O)NC2(CCc3ccccc32)C1=O (centres undefined)	n	n	n	n	n	n	x	x
C=C(C)C(=O)Nc1cccc(C2=NOC3(C2)C[C@H](C(N)=O)N(C(=O)CC#N)C3)c1 (some centres undefined)	x	x	74	x	x	n	x	x	A3G conf=73
C=CCC1(CC=C)CCCN1C(=O)c1cc(COc2cncc(Cl)c2)on1	n	n	n	n	n	53.0	n	n
CN(C)CCN(Cc1ccccc1)C(=O)[C@H](Cc1ccccc1)N1C(=O)c2ccccc2C1=O	n	n	n	n	n	42	n	x
O=C(NC1CCSc2ccccc21)c1ccc(Cl)c(S(=O)(=O)N2CCOCC2)c1 (centres undefined)	n	n	n	n	n	n	x	x
Cc1ccc(N2CSC3=C(C#N)C(c4cccs4)CC(=O)N3C2)cc1 (centres undefined)	n	n	45.2	n	n	n	x	x	A3G conf=58.5;UDG A3G counter=n
